Read-outs that look alike come from different tables or passages of the source.
Tests used:
[1] = test system: S. aureus USA300; assay: Membrane permeation, propidium iodide probe; assay type: cell-based, Staphylococcus aureus; conditions: peptides at 3.1 μM; antibiotics at their MIC values
Outline: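 Serially diluted test compound was combined with propidium iodide (20 μM) and bacteria in TSB at final OD600 ~0.1. Incubated at 37°C with shaking at 100 rpm. Fluorescence (ex 584 nm, em 620 nm) was read every 5 min for 2 h. Each condition was run in duplicate.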

[2] = test system: S. aureus USA300
[3] = test system: chymotrypsin; conditions: cited from earlier work
[4] = test system: fungal protease K; conditions: cited from earlier work
[5] = S. aureus USA300, MIC values used in Figure 9B

| Molecule | membrane permeation of S. aureus USA300 (PI fluorescence) [1] | MIC of antibiotics [2, 5] [µM] | MIC of antibiotics ([2]; USA300, 20 h) [µM] | resistance to chymotrypsin [3] | resistance to fungal protease K [4] |
| --- | --- | --- | --- | --- | --- |
| CN[C@H](CC(C)C)C(=O)N[C@H]1C(=O)N[C@@H](CC(N)=O)C(=O)N[C@H]2C(=O)N[C@H]3C(=O)N[C@H](C(=O)N[C@H](C(=O)O)c4cc(O)cc(O)c4-c4cc3ccc4O)[C@H](O)c3ccc(c(Cl)c3)Oc3cc2cc(c3O[C@@H]2O[C@H](CO)[C@@H](O)[C@H](O)[C@H]2O[C@H]2C[C@](C)(N)[C@H](O)[C@H](C)O2)Oc2ccc(cc2Cl)[C@H]1O [vancomycin] | no membrane permeation | 0.78 | – | – | – |
| CCCCCCCCCC(=O)N[C@@H](Cc1c[nH]c2ccccc12)C(=O)N[C@H](CC(N)=O)C(=O)N[C@@H](CC(=O)O)C(=O)N[C@@H]1C(=O)NCC(=O)N[C@@H](CCCN)C(=O)N[C@@H](CC(=O)O)C(=O)N[C@H](C)C(=O)N[C@@H](CC(=O)O)C(=O)NCC(=O)N[C@H](CO)C(=O)N[C@@H]([C@H](C)CC(=O)O)C(=O)N[C@@H](CC(=O)c2ccccc2N)C(=O)O[C@@H]1C [daptomycin] | – | – | 0.78 | – | – |
| GF-17: synthetic peptide of LL-37 residues 17–32 plus an extra N-terminal glycine (FKRIVQRIKDFLRNLV; extra N-terminal glycine) | – | – | – | but not GF-17, is resistant | but not GF-17, is resistant |
| CO[C@H]1/C=C/O[C@@]2(C)Oc3c(C)c(O)c4c(O)c(cc(O)c4c3C2=O)NC(=O)/C(C)=C\C=C\[C@H](C)[C@H](O)[C@@H](C)[C@@H](O)[C@@H](C)[C@H](OC(C)=O)[C@@H]1C [rifamycin] | no membrane permeation | 0.2 | – | – | – |

— article PMC6379907 (Advanced biosystems, 2018)
